# INS-1E GSIS act: GLuc luminescence reporter in INS-1E cells, primary screen for activators of glucose-dependent secretion of insulin | INS-1E GLuc reporter insulin secretion, 2-3 h | activation, % at 16.6 µM | hit rate 0.61% among 370,000 | AID 743287;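 active = lowest replicate activation of at least 40%, so every replicate reaches that level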
# Ecoli rRNA inh: inhibitors of bacterial rRNA selective over humanized ribosomes | E. coli WT GFP vs humanized-ribosome RFP mutants, fluorescence, 24 h; stronger effect = lower value; DMSO median 0, no signal -100 | AID 720706 | GFP signal change (wild-type ribosome), % (concentration not given with the values) | hit rate 1.6% among 350,000;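 active = significant combined selectivity score with lowered wild-type GFP, culture density cut under 30%, mutant RFP and density less affected; inactive = any of these conditions unmet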
# miR122 inh: inhibitors of miR-122 in Huh7 cells; activation (reporter increase), % at 12.5 µM; hit rate 0.3% among 340,000; Huh7 miR-122 Renilla luciferase sensor, 48 h; neutral wells = 0, positive control = 100; AID 602342;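 active = mean replicate activation score at least 90 and every replicate individually at or above 90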;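 note: higher luciferase means less miR-122 activity so hits act as miR-122 inhibitors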
# HIV Env fusion: blocks HIV Env-driven cell-cell fusion; HeLa-JRFL Env/CEM21 cell fusion, luciferase; inhibition, % at 12.3 µM; hit rate 1.1% among 360,000; AID 651610;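 active = mean replicate inhibition score of at least 50 and every replicate individually at or above 50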
# F508del corr: correctors of CFTR F508del function in bronchial epithelial cells. CFBE cells, YFP halide quenching; stimulated with forskolin plus potentiator P3; % fluorescence drop versus neutral controls. hit rate 0.36% among 350,000. activity (quench increase), % at 7.58 µM;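 active = mean added fluorescence quench of at least 8% versus neutral control, with both replicates also reaching 8%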;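 note: cells transiently co-express mutant CFTR-F508del with the halide-sensitive YFP; corrector assay measuring rescue of mutant channel to the surface after 24 h compound exposure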
# Cneo AK release: Cryptococcus neoformans lysis via adenylate kinase release. hit rate 0.2% among 360,000. C. neoformans lysis, adenylate kinase release luminescence, 4 h; normalised: neutral wells 0, clomiphene wells 100. lysis activity, % at 15 µM;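 active = mean lysis activity across replicates of at least 80%, whatever share of replicates individually reach that level; inactive = mean lysis activity below 80%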
#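 Assay system: C. neoformans cells. Amount: yeast cell density of 5 × 10^6 cells/mL. Technique: AK luminescence. Buffer or medium: YPD. Times: static 4 h at 37 °C with compound, 1 h detection. Dosing: single-point compound dose. Read-out: lysis from increased AK signal.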
# Numbers stand for hits; n = inactive; x = no result given; ! = not active in a repeat; [ ] = another dose, or the depositor's remark. An excerpt weighted towards active compounds, which were near 3.1% of everything screened.
SMILES,INS-1E GSIS act,Ecoli rRNA inh,miR122 inh,HIV Env fusion,F508del corr,Cneo AK release
NNC(=O)c1ccc2nc(-c3ccc(Br)cc3)cn2c1,n,-28.2,n,n,n,x
C[C@H]1CN([C@@H](C)CO)S(=O)(=O)c2ccc(Br)cc2O[C@@H]1CN(C)C(=O)CCN1CCCCC1,n,n,n,n,n,80!
COc1ccc(C(=O)/C=C2\NCCc3cc(OC)c(OC)cc32)cc1OC,n,n,n,n,n,n
O=C(N[C@@H]1CC[C@H](CCn2cc(C3(O)CCCC3)nn2)O[C@H]1CO)C1CCCC1,n,n,n,n,n,n
C[C@H]1COCc2cn(nn2)CC[C@@H](Cc2ccccc2)C(=O)N1,n,n,x,x,x,x
O=C(Nc1ccc(F)cc1)Nc1ccc2c(c1)[C@@H]1C[C@H](CC(=O)N3CCOCC3)O[C@H](CO)[C@@H]1O2,n,n,n,n,n,n
O=C(CCc1ccccc1)NNC(=O)COc1ccccc1,n,x,n,n,x,n
O=C(C[C@@H]1CC[C@H]2[C@@H](COC[C@@H](O)CN2C(=O)Nc2cc(Cl)cc(Cl)c2)O1)N1CCOCC1,n,n,n,n,n,n
FC(F)(F)c1cc(-c2ccccc2)nc(-n2cc(Cl)cn2)n1,51,n,n,n,n,n
Cc1noc(C)c1S(=O)(=O)Nc1cccc2c1O[C@H](CN(C)S(=O)(=O)c1ccc(F)cc1)[C@H](C)CN([C@@H](C)CO)C2=O,n,n,n,n,n,n
CC(C)NC(=O)N[C@H]1CC[C@H](CCNC(=O)C2CCOCC2)O[C@H]1CO,n,n,n,n,n,n
Cc1ccc2nc(SCC(=O)c3ccc(O)cc3O)[nH]c2c1,n,-23,n,n,n,n
NC(=O)c1sc2nc3c(c(-c4cccs4)c2c1N)CCCCC3,x,x,n,126,x,n
COc1ccc(S(=O)(=O)Nc2cccc3c2O[C@@H](CN(C)S(=O)(=O)c2ccc(F)cc2)[C@@H](C)CN([C@H](C)CO)C3=O)cc1,n,n,n,n,n,n
C[C@@H]1CN([C@H](C)CO)C(=O)c2cc(NC(=O)CCN3CCOCC3)ccc2O[C@@H]1CN(C)Cc1ccc2c(c1)OCO2,n,n,n,n,n,n
COc1ccc(CCCC(=O)NCCc2ccccc2)c(C)c1,n,n,x,89,n,n
CCCCC1(CC(=O)OC)C(=O)N(c2ccccc2)N(c2ccccc2)C1=O,n,x,x,x,x,x
CO[C@H]1CN(C)C(=O)c2cc(NC(=O)Nc3ccccc3Cl)ccc2OC[C@H](C)NC[C@H]1C,n,n,n,n,n,n
CCN(CC)CCn1c(SCC(=O)Nc2cccc(OC)c2)nc2c(sc3ccccc32)c1=O,n,-21,x,n,n,x
CCCNC(=O)N1C[C@@H](C)[C@H](OC)CN(C)C(=O)c2ccc(NC(=O)CCC)cc2OC[C@@H]1C,n,n,x,x,n,n
CCCN(C)C[C@H]1Oc2ncc(-c3ccncc3)cc2C(=O)N([C@@H](C)CO)C[C@@H]1C,n,n,n,n,n,n
Cc1ccc(C(=O)NC(=S)c2c(C)cc3ccccn23)cc1,x,-15,n,n,n,n
CN1CCC(NC(=O)c2cc(-c3cccc(Br)c3)nc3ccccc23)CC1,n,-23,n,n,n,n
CO[C@@H]1CN(C)C(=O)c2ccc(NC(=O)c3ccccc3F)cc2OC[C@H](C)N(C)C[C@H]1C,n,n,n,n,n,n
C/C=C/c1ccc2c(c1)O[C@H](CN(C)Cc1ccccn1)[C@@H](C)CN([C@@H](C)CO)S2(=O)=O,n,n,n,n,n,n
SMILES,INS-1E GSIS act,Ecoli rRNA inh,miR122 inh,HIV Env fusion,F508del corr,Cneo AK release
CSCCC(NC(=O)c1ccccc1Br)C(=O)NC(C)CCc1ccccc1 (stereo not given),n,n,x,64.0,n,n
COc1ccc(-c2nc3ccccc3nc2-c2ccccc2)cc1,n,n,n,n,x,n
Cc1onc(-c2c(Cl)cccc2Cl)c1C(=O)Nc1ccc(C(N)=O)cc1,n,x,x,n,n,n
CCOc1cc(OCC)nc(S(C)(=O)=O)n1,49,x,x,n,x,x
COc1ccc(NC(=O)Nc2ccc3c(c2)C(=O)N([C@H](C)CO)C[C@H](C)[C@H](CN(C)Cc2ccc(Cl)c(Cl)c2)OCCCC[C@H](C)O3)cc1,n,n,n,91[16.7 µM],n,n
O=c1cc(-c2ccccc2)[nH]c2ccc(F)cc12,x,n,n,n,8.6,n
C=CCc1ccc(OCCOCCOc2cccc3ccc(C)nc23)c(OC)c1,x,x,n,n,x,n
CN(C)/C=C/c1oc2ccc(O)cc2c1[N+](=O)[O-],n,-30,x,n,n,x
CC(=O)c1cnn(-c2c(Cl)cc(Cl)cc2Cl)c1C,x,-22,n,n,n,n
COc1ccc(S(=O)(=O)N(C)C[C@@H]2OCCCC[C@H](C)Oc3ccc(NC(=O)Nc4c(C)noc4C)cc3C(=O)N([C@H](C)CO)C[C@@H]2C)cc1,n,n,n,n,n,n
CCCNc1c(NS(=O)(=O)c2cccc(C#N)c2)c(=O)oc2ccccc12,56,n,n,n,n,n
N=c1c2c(n(Cc3ccc(F)cc3)c3c1CCC3)CCCC2,n,-31.0,x,n,n,x
N#CC1=C2N=C(N)c3ccccc3N2C2=C(C(=O)CCC2)C1c1ccc(F)cc1 (stereo not given),x,-31.6,n,n,n,n
C[C@H]1CN([C@@H](C)CO)C(=O)c2cc(C3=CCCCC3)cnc2O[C@@H]1CN(C)C(=O)NC1CCCC1,n,n,x,n,n,n
C[C@H]1CN([C@@H](C)CO)S(=O)(=O)c2ccc(C#Cc3ccc(F)cc3)cc2O[C@H]1CN(C)C(=O)NC1CCCC1,n,n,n,n,8.6,n
Cc1cccc(CN2C(=O)c3ccccc3Sc3ccc(C(=O)O)cc32)c1,x,-21,n,n,n,n
N#Cc1ccc(-c2nc3ccc(Br)cn3c2Cc2ccccc2C(F)(F)F)cc1,n,n,n,n,n,n
CCOc1ccc(NC(=O)c2ccc(F)c(S(=O)(=O)N3CCN(c4ccccn4)CC3)c2)cc1,n,x,x,56.7,x,x
CCOc1ccc(C(=O)O)cn1,n,n,n,x,n,n
Clc1ccc(C2CC(c3cccs3)n3ncnc3N2)cc1 (stereo not given),n,-41.0,n,n,n,n
CN1c2ccc(-c3cccc(C#N)c3)cc2[C@@H]2[C@@H](CCN2C(=O)C2CCCCC2)[C@@H]1CO,n,n,x,n,n,x
O=C(CSc1nc2ccccc2s1)Nc1ccc2c(c1)OCO2,n,-28,x,n,n,x
CC[C@@H]1C/C=C\C[C@H](c2ccc(OC)cc2OC)NC(=O)[C@@H](C)CC(=O)N1,n,n,x,x,x,x
COc1ccc(OCC(=O)NNC(=O)Cn2c(=O)cnc3ccccc32)cc1,76,n,n,n,n,n
C[C@@H]1CN([C@@H](C)CO)C(=O)Cc2cc(NC(=O)NC3CCCCC3)ccc2O[C@@H]1CN(C)S(=O)(=O)c1ccc(Cl)cc1,x,x,n,60[16.7 µM],n,n
COc1ccc(NC(=O)Nc2cccc3c2O[C@H](CN(C)C(=O)Nc2ccc(OC)cc2)[C@H](C)CN([C@@H](C)CO)C3=O)cc1,n,n,n,n,n,n
